Experimental data gathered from unrelated publications.
Protocols differ between the studies behind these lines.

Fc1ccc(Nc2c(-c3ncccc3F)nc3ccccn23)cc1
hepatocyte CLint (metabolic stability; rat, hepatocytes): 100 µL/min/10⁶ cells

COc1ccc(Nc2nc(-c3ccccn3)nc3ccccc23)cc1
microsomal CLint (metabolic stability; human, liver microsomes): 73 µL/min/mg

Fc1ccc(Nc2c(-c3ccccn3)nc3ccccn23)nc1
hepatocyte CLint (metabolic stability; rat, hepatocytes): 18 µL/min/10⁶ cells

C[C@@H](C(=O)N1Cc2c(-c3ccc(C(=O)N4CCCc5ccccc54)cc3)cnn2C[C@@H]1C)c1ccccc1
chromatographic logD (HPLC; pH 7.4): 4.8

C[C@H](C(=O)N[C@@H]1COc2ccccc2[C@H]1S(C)(=O)=O)c1ccc(F)cc1
microsomal CLint (metabolic stability; rat, liver microsomes; 1 µM): 55 µL/min/mg

c1ccc(-c2nc(NCCn3cnc4ccccc43)c3ccccc3n2)nc1
microsomal CLint (metabolic stability; human, liver microsomes): 150 µL/min/mg

Fc1ccc(Nc2c(-c3cc(Cl)ccn3)nc3ccccn23)cc1
hepatocyte CLint (metabolic stability; rat, hepatocytes): > 300 µL/min/10⁶ cells

OC[C@H]1O[C@@H](c2ccc(Cl)c(Cc3ccc(O[C@H]4CCOC4)cc3)c2)[C@H](O)[C@@H](O)[C@@H]1O
renal clearance (human, urine; oral, 2.5 mg, single dose): 29.1 mL/min

CS(=O)(=O)CCC#N
CL/F (human, plasma; oral, 100 mg, single dose, fasted): 0.3 mL/min/kg

c1ccc(-c2nc(N3CCCC3c3ccccn3)c3ccccc3n2)nc1 (centres unmarked)
microsomal CLint (metabolic stability; human, liver microsomes): 62 µL/min/mg

c1cnc2ccc(Nc3nc(NC4CC4)c4nc[nH]c4n3)cc2c1
CL/F (human, plasma; oral, 200 mg/m², patients): 80.9 L/h

CN(C)C(=O)c1ccc(-c2c(-c3ccccn3)nc3n2CCC3)cc1
hepatocyte CLint (metabolic stability; rat, hepatocytes): < 1 µL/min/10⁶ cells

Cc1cccc(N2CCN(c3nc(-c4ccccn4)nc4ccccc34)CC2)n1
microsomal CLint (metabolic stability; human, liver microsomes): 165 µL/min/mg

CCOC(=O)C1=C(C)N/C(=C/c2cc(C)n(Cc3ccc(C(F)(F)F)cc3)c2C)C1=O
chromatographic logD (HPLC; pH 7.4): 3.5

c1ccc(-c2nc(N3CCCCCC3)c3ccccc3n2)nc1
microsomal CLint (metabolic stability; human, liver microsomes): 190 µL/min/mg

CC(C)CN(C[C@@H](O)[C@H](Cc1ccccc1)NC(=O)O[C@H]1CO[C@H]2OCC[C@H]21)S(=O)(=O)c1ccc(N)cc1
logD (shake flask; PBS; pH 3): 2.98

CN(c1ccc(F)cc1)c1c(-c2ccc(F)cn2)nc2ccccn12
hepatocyte CLint (metabolic stability; rat, hepatocytes): > 300 µL/min/10⁶ cells

Cc1ccc(C(=O)N(CCCN)[C@@H](c2oc3cc(Cl)ccc3c(=O)c2Cc2ccccc2)C(C)C)cc1
clearance (human, plasma; intravenous, 6 mg/m², single dose, patients, infusion): 23.6 mL/min

CC(C)CCN(c1ccc(F)cc1)c1c(-c2ccccn2)nc2ccccn12
hepatocyte CLint (metabolic stability; rat, hepatocytes): > 300 µL/min/10⁶ cells

CC1=C(C(=O)OCc2ccccc2)C(=O)/C(=C\c2cc(C)n(-c3ccccc3C(F)(F)F)c2C)N1
chromatographic logD (HPLC; pH 7.4): 4

OC[C@H]1O[C@@H](c2ccc(Cl)c(Cc3ccc(O[C@H]4CCOC4)cc3)c2)[C@H](O)[C@@H](O)[C@@H]1O
CL/F (human, plasma; oral, multiple doses, steady state): 8.99 L/h

COc1ccn2c(Nc3ccccc3F)c(-c3ccncn3)nc2c1
hepatocyte CLint (metabolic stability; rat, hepatocytes): 170 µL/min/10⁶ cells

c1ccc(-c2nc(N3CCc4ncccc4C3)c3ccccc3n2)nc1
microsomal CLint (metabolic stability; human, liver microsomes): 71 µL/min/mg

CCNCCCNC/C=C\CNCCCNCC
clearance (human, plasma; intravenous, 200 mg, patients, infusion): 3140 mL/min

Cc1c(C(=O)NN2CCCCC2)nc(-c2ccc(Cl)cc2Cl)n1-c1ccc(OCc2ccccc2)cc1
logD (shake flask; aqueous buffer; pH 7.4): > 5.3

COc1ccccc1-c1nc(N2CCC(c3ccccn3)C2)c2ccccc2n1 (centres unmarked)
microsomal CLint (metabolic stability; human, liver microsomes): 69 µL/min/mg

COc1cc(C(=O)NC2CCN(C)CC2)c(F)cc1Nc1ncc(C(F)(F)F)c(Oc2cccc3c2C(=O)N(C)C3)n1
CL/F (human, plasma; oral, 10 mg, multiple doses, once daily, patients): 20.8 L/h

COc1cccc(-c2nc3ccccn3c2Nc2ccc(F)cc2)n1
hepatocyte CLint (metabolic stability; rat, hepatocytes): > 300 µL/min/10⁶ cells

c1ccc(C2CCN(c3nc(-c4ccn[nH]4)nc4ccccc34)C2)nc1 (centres unmarked)
microsomal CLint (metabolic stability; human, liver microsomes): 46 µL/min/mg
